A short description of series [1]: Partition coefficient (logP). It is filed as physicochemical. To be noted: octanol/water.
The species named for series [2] is Homo sapiens. As to the kind of experiment: Inhibitory activity against human platelet aggregation. The series is classed as functional. In a few lines: (§1)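 Human citrated PRP (blood:3.2% citrate 8:1; 120g, 15 min, 23 °C), count adjusted to 250 000–300 000/mm^3 with autologous PPP, gassed with 5% CO2/95% air, held at 37 °C. Test compound incubated 4 min. Aggregation triggered with each donor's minimal ADP concentration giving full biphasic response. Light transmission recorded 5.5 min. IC50 from regression of % inhibition on log molar concentration; mean ± SE, 4–6 determinations.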

The species named for series [3] is Homo sapiens. As to the kind of experiment: Inhibitory activity against human platelet aggregation; Inactive. The series is classed as functional. A digest of the protocol:
as §1

The species named for series [4] is Homo sapiens. Briefly: Inhibitory activity against human platelet aggregation at 200 uM. The series is classed as functional.

Structures are written as SMILES. Bounds are passed on as bounds.

As usually defined, the logP is a log measure of how a compound divides between an organic and an aqueous phase. By IC50 is commonly meant the concentration needed to halve the response being measured. `CC(C)N(C(=O)C1CCCN(Cc2ccc(CN3CCCC(C(=O)N(C(C)C)C(C)C)C3)cc2)C1)C(C)C` (stereo not drawn): the logP in series [1] (read-out: logP) came out at 5.55. In addition, the IC50 in the series listed under Homo sapiens [2] (Homo sapiens, read-out: IC50) came to 58.8 µM.
On the same counts, the results for `CCN(CC)C(=O)C1CCCN(Cc2ccccc2)C1` (stereo not drawn) are 2.75 and 7400 µM.
For the compound `CCN(CC)C(=S)C1CCCN(Cc2ccc(CN3CCCC(C(=S)N(CC)CC)C3)cc2)C1` (stereo not drawn), in series [1] (read-out: logP), the logP was determined as 5.01. The IC50 in the series filed under Homo sapiens [2] (Homo sapiens, read-out: IC50) was determined as 51.6 µM.
As for `CCCCCCCCCCN1CCCC(C(=O)N2CCN(C(=O)C3CCCN(CCCCCCCCCC)C3)C(C)C2)C1` (stereo not drawn), in series [1], the logP is 9.58. The IC50 in the series listed under Homo sapiens [2] (Homo sapiens, read-out: IC50) was 20.9 µM.
With `O=C(C1CCCN(Cc2ccc(CN3CCCC(C(=O)N(Cc4ccccc4)Cc4ccccc4)C3)cc2)C1)N(Cc1ccccc1)Cc1ccccc1` (stereo not drawn), the logP in series [1] (read-out: logP) was determined as 8.03. In addition, the half-inhibitory concentration (IC50) in the series filed under Homo sapiens [2] (Homo sapiens, read-out: IC50) worked out at 303 µM.
On the same counts, the results for `COc1cc(CNC(=O)C2CCCN(Cc3ccc(CN4CCCC(C(=O)NCc5cc(OC)c(OC)c(OC)c5)C4)cc3)C2)cc(OC)c1OC` (stereo not drawn) are 4.06 and 134 µM.
On the same counts, the results for `CCOC(=O)C1CCCN(Cc2ccc(CN3CCCC(C(=O)OCC)C3)cc2)C1` (stereo not drawn) are 4.21 and 757 µM.
Turning to `O=C(O)C1CCCN(Cc2ccc(CN3CCCC(C(=O)O)C3)cc2)C1` (stereo not drawn), in series [1] (read-out: logP), the logP was determined as 2.45. Further, the IC50 in the series listed under Homo sapiens [2] (Homo sapiens, read-out: IC50) is greater than 500 µM.
Take `CCCCCCCCCCN1CCCC(C(=S)N(CC)CC)C1` (stereo not drawn): the logP in series [1] (read-out: logP) is 6.53. Further, the IC50 in the series filed under Homo sapiens [2] (Homo sapiens, read-out: IC50) is 358 µM.
On the same counts, the results for `CCCN(CCC)C(=O)C1CCCN(Cc2ccc(CN3CCCC(C(=O)N(CCC)CCC)C3)cc2)C1` (stereo not drawn) are 5.55 and 39.3 µM.
Consider `CC1CCCN(Cc2ccc(CN3CCCC(C)C3)cc2)C1` (stereo not drawn), for which the logP in series [1] (read-out: logP) is 4.6. Further, the IC50 in the series filed under Homo sapiens [2] (Homo sapiens, read-out: IC50) was greater than 500 µM.
On the same counts, the results for `CCN(CC)C(=O)C1CCCN(CCCCCCCCCCCCN2CCCC(C(=O)N(CC)CC)C2)C1` (stereo not drawn) are 6.96 and 85.3 µM.
On the same counts, the results for `CCN(CC)C(=O)C1CCCN(CN2CC2)C1` (stereo not drawn) are 2.43 and 3250 µM.
As to `CCCCCCCCCCN1CCCC(C(=O)N2CC(C)N(C(=O)C3CCCN(CCCCCCCCCC)C3)C(C)C2)C1` (stereo not drawn), in series [1], the logP was 10.096. Further, the IC50 in the series listed under Homo sapiens [2] (Homo sapiens, read-out: IC50) turned out to be 22.9 µM.
For the compound `CCN(CC)C(=O)C1CCCN(Cc2ccc(-c3ccc(CN4CCCC(C(=O)N(CC)CC)C4)cc3)cc2)C1` (stereo not drawn), the logP in series [1] (read-out: logP) stood at 5.43. Moreover, the IC50 in the series filed under Homo sapiens [2] (Homo sapiens, read-out: IC50) is 478 µM.
Turning to `CCN(CC)C(=O)C1CCCN(Cc2ccc(Cl)cc2)C1` (stereo not drawn), the logP in series [1] (read-out: logP) amounted to 3.49. In the series listed under Homo sapiens [2] (Homo sapiens, read-out: IC50), the IC50 was determined as 217 µM.
On the same counts, the results for `O=C(C1CCCN(Cc2ccc(CN3CCCC(C(=O)N4CCOCC4)C3)cc2)C1)N1CCOCC1` (stereo not drawn) are 0.74 and 1650 µM.
On the same counts, the results for `O=C(C1CCCN(Cc2ccc(CN3CCCC(C(=O)N4CCCC4)C3)cc2)C1)N1CCCC1` (stereo not drawn) are 2.75 and 32.7 µM.
Consider `CCCN(C)C(=O)C1CCCN(Cc2ccc(CN3CCCC(C(=O)N(C)CCC)C3)cc2)C1` (stereo not drawn), for which, in series [1] (read-out: logP), the logP was determined as 3.48. Also, the IC50 in the series listed under Homo sapiens [2] (Homo sapiens, read-out: IC50) was 34.6 µM.
On the same counts, the results for `CCN(CC)C(=O)C1CCCN(CCCCCCCCN2CCCC(C(=O)N(CC)CC)C2)C1` (stereo not drawn) are 4.89 and 214 µM.
Turning to `Br.Br.CCN(CC)C(=O)C1CC(C(=O)N(CC)CC)CN(Cc2ccc(CN3CC(C(=O)N(CC)CC)CC(C(=O)N(CC)CC)C3)cc2)C1` (stereo not drawn), the logP in series [1] (read-out: logP) was 3.39. In addition, the IC50 entry in the series filed under Homo sapiens [3] was “Not Active”.
Turning to `CCCCCCCCCCN1CCCC(C(=O)N2CCC(C3CCN(C(=O)C4CCCN(CCCCCCCCCC)C4)CC3)CC2)C1` (stereo not drawn), in series [1], the logP is given as 11.322. Besides, the IC50 in the series listed under Homo sapiens [2] (Homo sapiens, read-out: IC50) was 25.9 µM.
As to `CCCCCN1CCCC(C(=O)N2CCCN(C(=O)C3CCCN(CCCCC)C3)CC2)C1` (stereo not drawn), the logP in series [1] (read-out: logP) is 4.63. In addition, the half-maximal inhibitory concentration (IC50) in the series filed under Homo sapiens [2] (Homo sapiens, read-out: IC50) turned out to be 84.6 µM.
For `CCN(CC)C(=O)C1CCCN(CCCCCCCCCCN2CCCC(C(=O)N(CC)CC)C2)C1` (stereo not drawn), the logP in series [1] (read-out: logP) worked out at 5.92. In addition, the IC50 in the series filed under Homo sapiens [2] (Homo sapiens, read-out: IC50) was 207 µM.
Consider `O=C(C1CCCN(Cc2ccc(CN3CCCC(C(=O)N4CCC(Cc5ccccc5)CC4)C3)cc2)C1)N1CCC(Cc2ccccc2)CC1` (stereo not drawn), for which, in series [1] (read-out: logP), the logP turned out to be 8.14. For the same compound, the IC50 in the series listed under Homo sapiens [2] (Homo sapiens, read-out: IC50) came out at 277 µM.
On the same counts, the results for `CCN(CC)C(=O)C1CCCN(Cc2cccc(Cl)c2)C1` (stereo not drawn) are 3.49 and 1650 µM.
In turn, `CCCCCCCCCCN1CCCC(NC(=O)C2CCCN(CCCCCCCCCC)C2)C1` (stereo not drawn) had a logP in series [1] of 9.96. In addition, the IC50 result in the series filed under Homo sapiens [3] is recorded as “Not Active”.
Take `CCCCCCCCCCN1CCCC(C(=O)N2CCN(C(=O)C3CCCN(CCCCCCCCCC)C3)CC2)C1` (stereo not drawn): the logP in series [1] came to 9.06. Moreover, the IC50 in the series listed under Homo sapiens [2] (Homo sapiens, read-out: IC50) is 16 µM.
Take `CC(C)N(C)C(=O)C1CCCN(Cc2ccc(CN3CCCC(C(=O)N(C)C(C)C)C3)cc2)C1` (stereo not drawn): the logP in series [1] (read-out: logP) turned out to be 3.48. Moreover, the IC50 in the series filed under Homo sapiens [2] (Homo sapiens, read-out: IC50) came to 144 µM.
Consider `CC(=O)NCC1CCCN(Cc2ccc(CN3CCCC(CNC(C)=O)C3)cc2)C1` (stereo not drawn), for which the logP in series [1] (read-out: logP) amounted to 0.74.
`CCN(CC)C(=O)C1CCCN(Cc2ccccc2-c2ccccc2CN2CCCC(C(=O)N(CC)CC)C2)C1` (stereo not drawn): in series [1] (read-out: logP), the logP turned out to be 5.43. For the same compound, the IC50 in the series filed under Homo sapiens [2] (Homo sapiens, read-out: IC50) turned out to be 354 µM.
As for `c1cc(CN2CCCCC2)ccc1CN1CCCCC1`, the logP in series [1] (read-out: logP) was 3.57. For the same compound, the IC50 in the series filed under Homo sapiens [2] (Homo sapiens, read-out: IC50) turned out to be 8460 µM.
On the same counts, the results for `CCCCCCN(C)C(=O)C1CCCN(Cc2ccc(CN3CCCC(C(=O)N(C)CCCCCC)C3)cc2)C1` (stereo not drawn) are 6.59 and 48.8 µM.
On the same counts, the results for `CC(O)C1CCCN(Cc2ccc(CN3CCCC(C(C)O)C3)cc2)C1` (stereo not drawn) are 2.3 and 589 µM.
On the same counts, the results for `CCN(CC)C(=O)C1CCCN(CC2CCC(CN3CCCC(C(=O)N(CC)CC)C3)CC2)C1` (stereo not drawn) are 4.57 and greater than 1000 µM.
Consider `CCN(Cc1ccccc1)C(=O)C1CCCN(Cc2ccc(CN3CCCC(C(=O)N(CC)Cc4ccccc4)C3)cc2)C1` (stereo not drawn), for which, in series [1] (read-out: logP), the logP was 5.76. The IC50 in the series listed under Homo sapiens [2] (Homo sapiens, read-out: IC50) was determined as 37.7 µM.
As to `O=C(NCc1ccccc1)C1CCCN(Cc2ccc(CN3CCCC(C(=O)NCc4ccccc4)C3)cc2)C1` (stereo not drawn), the logP in series [1] (read-out: logP) came out at 4.18. The IC50 in the series listed under Homo sapiens [2] (Homo sapiens, read-out: IC50) amounted to 53.6 µM.
The inhibition is how much of the control response was suppressed. Lower therefore signals a response near the control. Take `Br.CCN(CC)C(=O)C1CCCN(Cc2ccc(C(C)(C)C)cc2)C1` (stereo not drawn): the logP in series [1] (read-out: logP) came to 4.83. Besides, the inhibition at 200 µM in the series filed under Homo sapiens [4] worked out at 2%. In addition, the IC50 entry in the series filed under Homo sapiens [2] is on record as “Not Active”.
Turning to `O=C(C1CCCN(Cc2ccc(CN3CCCC(C(=O)N4CCSCC4)C3)cc2)C1)N1CCSCC1` (stereo not drawn), the logP in series [1] (read-out: logP) was found to be 2.89. Besides, the IC50 in the series filed under Homo sapiens [2] (Homo sapiens, read-out: IC50) is 311 µM.
On the same counts, the results for `CCCCN(CC)C(=O)C1CCCN(Cc2ccc(CN3CCCC(C(=O)N(CC)CCCC)C3)cc2)C1` (stereo not drawn) are 5.55 and 18.4 µM.
On the same counts, the results for `CCCCCCCCCCN1CCCC(C(=O)N(CC)CC)C1` (stereo not drawn) are 5.76 and 242 µM.
For `CCCCCCCCCCN1CCCC(C(=O)N2CC(C)N(C(=O)C3CCCN(CCCCCCCCCC)C3)CC2C)C1` (stereo not drawn), the logP in series [1] was found to be 10.096. In addition, the IC50 in the series listed under Homo sapiens [2] (Homo sapiens, read-out: IC50) was 23.8 µM.
For the compound `O=C(C1CCCN(Cc2ccc(CN3CCCC(C(=O)N4CCCCC4)C3)cc2)C1)N1CCCCC1` (stereo not drawn), the logP in series [1] (read-out: logP) worked out at 3.79. Also, in the series listed under Homo sapiens [2] (Homo sapiens, read-out: IC50), the IC50 came to 28.9 µM.
Take `CCN(CC)C(=O)C1CCCN(Cc2ccccc2Cl)C1` (stereo not drawn): the logP in series [1] (read-out: logP) was found to be 3.49. Further, the IC50 in the series filed under Homo sapiens [2] (Homo sapiens, read-out: IC50) was 2810 µM.

The record behind these values is ChEMBL document CHEMBL1128335, “Design and synthesis of piperidine-3-carboxamides as human platelet aggregation inhibitors” (J Med Chem, 1995).
